# Compound activity from PubChem BioAssay.
# CHO parental Ca – counter-screen: ATP calcium response change in parental CHO cells. parental CHO-K1, ATP-induced calcium, Fluo-8 fluorescence. inhibition, % at 5.6 µM. 330,000 tested, 0.63% active;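 active = inhibition above that plate's mean sample inhibition plus 3 SD, cut at about 26% in these data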;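 also: 0% = ATP-challenged DMSO wells and 100% = DMSO wells without ATP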
#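 Assay system: untransfected parental CHO cell line. Also added: ATP agonist challenge. Dosing: one dose, 5.6 µM nominal. Measured by: Fluo-8 fluorescence. Read-out: % inhibition. Benchmarks: ATP wells versus no-ATP DMSO wells. Repeats: no replicates.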
# GalR3 antagonist – human GalR3 antagonism | O60755 | HEK293 GalR3-CNG cAMP membrane potential fluorescence; galR3 body fused to GalR1 C-terminus | inhibition, % at 3 µM | 360,000 tested, 0.44% active;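 active = inhibition above the screen-wide average plus 3 SD, cut at about 13% in these data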;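 also: forskolin and galanin both at EC90 stimulate the cells; cAMP rise reported by CNG channel membrane potential dye signal; 0% = forskolin plus galanin with DMSO and 100% = forskolin alone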
# Target sequence (O60755 1-299 limits assumed): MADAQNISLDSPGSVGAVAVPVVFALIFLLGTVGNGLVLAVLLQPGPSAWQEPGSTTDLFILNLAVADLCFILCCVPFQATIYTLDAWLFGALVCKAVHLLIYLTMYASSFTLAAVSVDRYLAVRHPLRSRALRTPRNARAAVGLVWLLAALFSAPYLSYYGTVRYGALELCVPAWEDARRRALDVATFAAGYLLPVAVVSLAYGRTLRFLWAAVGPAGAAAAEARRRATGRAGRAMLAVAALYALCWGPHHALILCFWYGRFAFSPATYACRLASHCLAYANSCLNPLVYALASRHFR
# GPR7 antagonist – antagonists of human GPR7 (neuropeptides B/W receptor 1); 290,000 tested, 1.1% active; P48145; inhibition, % at 4.4 µM; GPR7-expressing cells, fluorescence antagonist assay; in the data active = inhibition above about 16%, passing the limit was not always enough;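 also: cells stimulated with the agonist NPW; 0% = agonist with vehicle and 100% = vehicle without agonist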
# OX1R antag-1 – OX1R (human) antagonism. 330,000 tested, 1.8% active. OX1R-expressing cells, FRET antagonist read-out. inhibition, % at 6.6 µM. O43613; in the data active = inhibition mostly above about 38%, no sharp cut-off; inactive = mostly below about 40%;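 also: 0% = agonist challenge alone and 100% = reference antagonist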
# OX1R antag-2 – blocks the human orexin 1 receptor. 330,000 tested, 0.43% active. CHO/OX1R cells, Fluo-8 calcium fluorescence, orexin A. O43613. inhibition, % at 5 µM;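 active = inhibition above its plate's threshold, mean inhibition of all tested compounds on the plate plus 3 SD, cut at about 37% in these data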;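 also: 0% = orexin A challenge wells and 100% = SB-334867-A antagonist wells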
# GPR7 antag cf – human GPR7 antagonism, confirmation assay. AID 1952. 2,400 tested, 52% active. GPR7-expressing cells, calcium fluorescence antagonist mode. shares compounds with GPR7 antagonist. inhibition, % at 4.4 µM; in the data active = inhibition above about 24%;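 also: stimulated with the GPR7 agonist NPW; 0% = agonist plus vehicle and 100% = vehicle alone without agonist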
# MCHR1 antagonist – antagonizes human MCHR1, a GPR7 antagonist counter-screen. 2,400 tested, 62% active. shares compounds with GPR7 antagonist. MCHR1-expressing cells, fluorescence antagonist assay. inhibition, % at 4.4 µM; in the data active = inhibition above about 22%;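 also: 0% = vehicle with agonist and 100% = vehicle without agonist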
# An asterisk follows results filed as active; · = no result given. This is a sample that favours compounds with a hit; in the whole collection about 3.1% have one here.
SMILES,CHO parental Ca,GalR3 antagonist,GPR7 antagonist,OX1R antag-1,OX1R antag-2,GPR7 antag cf,MCHR1 antagonist
Cn1nc(OC(=O)Nc2ccc(F)cc2)cc1C(F)(F)F,7.8,1.5,6.2,12.1,13.2,·,·
COc1ccc(NC(=O)c2cc3c(=O)n(C)c4ccccc4c3n2C)cc1Cl,-9.3,6.3,-12.7,3.6,-31.4,·,·
COC(=O)C[C@@H]1C[C@H]2c3cc(NC(=O)Nc4ccccc4F)ccc3O[C@H]2[C@@H](CO)O1,·,-1.1,·,·,·,·,·
COCCn1c(SCC#N)nnc1-c1ccccc1O,-0.1,-2.8,-4.3,5.7,-5.0,·,·
COc1ccccc1NC(=S)NC(=O)Cc1ccc(Cl)cc1,24.2,-9.1,53.5*,5.1,9.9,30.9*,36.7*
CCCCN1CC(COCc2ccccc2)Oc2cccc(NCc3cc(OC)c(OC)c(OC)c3)c2S1(=O)=O (stereo not drawn),·,-2.2,·,·,·,·,·
COc1ccccc1Cn1c(=S)[nH]c2cc(C(=O)N3CCC(C(N)=O)CC3)ccc2c1=O,-10.1,-1.2,25.1*,15.8,-8.7,6.7,12.1
Cc1ccccc1-c1n[nH]nc1C1=CC(=O)C[C@H](c2ccc(F)cc2)C1,·,-5.6,·,·,·,·,·
Cc1coc2c(C)c3oc(=O)c4c(c3cc12)CCC4,·,·,-0.6,·,·,·,·
Cc1ccc2nc(CSc3nnc(-c4ccco4)n3-c3ccccc3)cc(=O)n2c1,-6.9,5.8,-4.4,19.3,-21.5,·,·
O=C1CCSC2=C1SCc1sccc12,·,-8.3,·,·,·,·,·
Cc1cc(C)cc(NCc2cc3c(cc2[N+](=O)[O-])OCO3)c1,-16.3,-6.4,-3.9,21.5,2.9,·,·
COc1ccc(CN2CCC(CO)(CCOc3ccccc3)CC2)c(OC)c1C,-13.6,-8.6,28.4*,24.6,-21.5,36.6*,24.4*
Cc1nn(CCC(=O)O)c2nc(-c3cccnc3)cc(C(F)(F)F)c12,1.6,-3.4,-2.8,7.6,-9.6,·,·
Cc1cccc(CS(=O)(=O)c2ncc(Cl)c(C(=O)Nc3c(C)cccc3C)n2)c1,23.5,-5.2,50.6*,88.8*,76.9*,58.0*,97.4*
O=C(O)COc1ccccc1/C=N/Nc1ccc(S(=O)(=O)N2CCOCC2)cc1[N+](=O)[O-],-13.9,-0.7,-10.9,62.9*,-8.6,·,·
CCCCCC1CC(CC(=O)Nc2ccc([N+](=O)[O-])cc2)OC1=O (stereo not drawn),-8.7,2.3,25.0*,7.5,-23.0,9.0,42.0*
Cc1ccc(C2c3c(n[nH]c3C)C(=O)N2Cc2ccccc2)cc1 (stereo not drawn),·,8.7,·,·,·,·,·
CCCCC1CCC(C(=O)N(CCC(C)C)c2c(N)n(CCCC)c(=O)[nH]c2=O)CC1 (stereo not drawn),·,-3.2,·,·,·,·,·
COc1cccc(NC(=O)Nc2nc(SC(C)(C)C)ns2)c1,73.6*,-11.2,29.1*,36.5,75.1*,59.9*,71.6*
O=C(O)CCC(=O)c1ccc2c(c1)OCCO2,-1.9,-1.9,-4.5,4.1,-8.0,·,·
Cc1ccc2nc(N(CCCN(C)C)C(=O)c3ccc(S(=O)(=O)N4CCc5ccccc5C4)cc3)sc2c1,-14.9,0.9,31.5*,11.7,-19.3,44.3*,33.2*
O=C(O)c1ccc(NCc2cccc(Br)c2)cc1,3.2,-2.5,28.7*,11.7,13.9,27.7*,18.2
COc1cccc(NC(=S)NC(=O)Cc2ccc(Cl)cc2)c1,9.0,-4.8,34.8*,-2.2,9.0,64.2*,40.7*
Cc1cc(C)cc(NC(=O)C2CCN(S(=O)(=O)c3ccc4c(c3)NC(=O)C(C)S4)CC2)c1 (stereo not drawn),23.9,-8.4,30.0*,17.3,13.9,25.4*,45.6*
C=CCN1C(=O)S/C(=C/c2ccc(Sc3nc4ccccc4[nH]3)o2)C1=O,26.6,-5.2,53.6*,40.9,47.4*,37.0*,74.7*
COC(=O)[C@H]1[C@@H](O)[C@@]2(O)c3c(OC)cc(OC)cc3O[C@@]2(c2ccc(OC)cc2)[C@@H]1c1ccc(F)cc1,·,-4.5,·,·,·,·,·
CC(=O)N[C@@H](Cc1c[nH]c2ccccc12)C(=O)OCC(=O)Nc1ccc2c(c1)OCO2,·,-6.1,·,·,·,·,·
